This is an account of results in ChEMBL document CHEMBL1149546, “(2R,3S)-(+)- and (2S,3R)-(-)-Halofuginone lactate: synthesis, absolute configuration, and activity against Cryptosporidium parvum” (Bioorg Med Chem Lett, 2007).

Activity calls are given as the source filed them. No cut-off for these calls is given here.

Series [1] concerns Cryptosporidium parvum. Kind of series: Antiprotozoal activity against Cryptosporidium parvum up to 6 nM. Format: functional. Put shortly: (§1)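 C. parvum development measured in host-cell culture across three independent compound dilution series, with monensin as positive control. The read-out was parasite foci area, with control and test cultures normalized to 100,000 µm² of foci area.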

The test system of series [2] is Cryptosporidium parvum. Kind of series: Antiprotozoal activity against Cryptosporidium parvum. Format: functional, organism-based. Summed up: as §1
Series [3] has as its system Cryptosporidium parvum. Kind of series: Antiprotozoal activity against Cryptosporidium parvum at 0.8 nM. Type of series: functional, organism-based. Summed up: as §1
Series [4] has as its system Mus musculus. Description: Toxicity in Crl:NMRI mouse at 5 mg/kg, po. Type of series: organism-based. More on the design: dose 5 mg/kg, route oral. The following applies: in vivo. Put shortly: (§2)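 Single oral doses of lactate salts (5, 10 and/or 20 mg/kg bodyweight) were given to 4-week-old female Crl:NMRI mice, n = 3 per group. Moribund mice were euthanized.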
Series [5] has as its system Mus musculus. Description: Toxicity in Crl:NMRI mouse at 10 mg/kg, po. Format: organism-based. Details: dose 10 mg/kg, route oral. The note with it: in vivo. Summed up:
as §2

For series [6], the system named is Mus musculus. Kind of series: Toxicity in Crl:NMRI mouse at 20 mg/kg, po. More on the design: dose 20 mg/kg, route oral. The note with it: in vivo. Format: organism-based. Summed up: as §2

`CC(O)C(=O)O.O=C(CC1NCCCC1O)Cn1cnc2cc(Br)c(Cl)cc2c1=O` (racemic; form 1) [HALOFUGINONE LACTATE] displayed an Activity in series [1] of 80%. Regarding `CC(O)C(=O)O.O=C(C[C@H]1NCCC[C@@H]1O)Cn1cnc2cc(Br)c(Cl)cc2c1=O`, the result in series [2] was Active. In series [3], the result was inactive. The Activity entry in series [4] and in series [5] was “Toxic” each time. With `O=C(CC1NCCCC1O)Cn1cnc2cc(Br)c(Cl)cc2c1=O` (racemic; form 2), the result in series [2] was Active. The result in series [3] was inactive. Regarding `CC(O)C(=O)O.O=C(C[C@@H]1NCCC[C@H]1O)Cn1cnc2cc(Br)c(Cl)cc2c1=O`, in series [6], the Activity entry was “Not Active”. On to `O=C(CC1NCCCC1O)Cn1cnc2cc(Br)c(Cl)cc2c1=O` (racemic; form 1), for which the result in series [2] was Active. For the same molecule, the result in series [3] was inactive. `Br.O=C(CC1NCCCC1O)Cn1cnc2cc(Br)c(Cl)cc2c1=O` (racemic; form 2) [HALOFUGINONE HYDROBROMIDE] had an Activity in series [1] of 80%.
